Reference: ChEMBL document CHEMBL3739387, “Discovery and SAR of Novel and Selective Inhibitors of Urokinase Plasminogen Activator (uPA) with an Imidazo[1,2-a]pyridine Scaffold” (J Med Chem, 2015)
pIC50, pKi: −log10 of the molar value. Activity calls are given as the source filed them. The rule behind the calls is not given here.

Assays:
[1] = biological target: T1, Coagulation factor VII (Homo sapiens) (UniProt P08709); assay: Inhibition of purified human factor 7a using MeSO2-Cha-Abu-Arg-pNA as substrate at 100 uM measured for 5 mins by spectrophotometric assay
T1 sequence (whole entry): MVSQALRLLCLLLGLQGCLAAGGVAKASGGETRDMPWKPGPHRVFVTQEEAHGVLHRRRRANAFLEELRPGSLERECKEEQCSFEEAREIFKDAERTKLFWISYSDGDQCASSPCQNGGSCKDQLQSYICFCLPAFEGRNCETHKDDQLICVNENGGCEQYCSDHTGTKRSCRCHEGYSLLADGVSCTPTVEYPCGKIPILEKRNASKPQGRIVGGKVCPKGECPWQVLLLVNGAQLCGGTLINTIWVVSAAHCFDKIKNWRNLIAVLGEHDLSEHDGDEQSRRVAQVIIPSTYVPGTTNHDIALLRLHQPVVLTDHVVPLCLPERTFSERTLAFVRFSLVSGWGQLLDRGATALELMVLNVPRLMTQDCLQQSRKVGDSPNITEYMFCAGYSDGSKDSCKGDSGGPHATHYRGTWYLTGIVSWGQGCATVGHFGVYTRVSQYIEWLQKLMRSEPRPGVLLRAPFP
In short: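 Purified human plasma FVIIa with tissue factor (Innovin) present. MeSO2-Cha-Abu-Arg-pNA at 800 μM in assay. Buffer 50 mM HEPES pH 7.5, 100 mM NaCl, 5 mM CaCl2, 0.1% BSA.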

[2] = biological target: T2, Urokinase-type plasminogen activator (Homo sapiens, UniProt P00749); assay: Inhibition of human uPA using pyro-Glu-Gly-Arg-pNA as substrate assessed as para-nitroaniline release from substrate measured for 5 mins by spectrophotometric assay
[3] = biological target: T3, Tissue-type plasminogen activator (Homo sapiens, UniProt P00750); assay: Inhibition of recombinant human tPA using H-D-Ile-Pro-L-Arg-pNA-2HCl as substrate at 100 uM measured for 5 mins by spectrophotometric assay
Target sequence in this assay (P00750 36-562 limits assumed): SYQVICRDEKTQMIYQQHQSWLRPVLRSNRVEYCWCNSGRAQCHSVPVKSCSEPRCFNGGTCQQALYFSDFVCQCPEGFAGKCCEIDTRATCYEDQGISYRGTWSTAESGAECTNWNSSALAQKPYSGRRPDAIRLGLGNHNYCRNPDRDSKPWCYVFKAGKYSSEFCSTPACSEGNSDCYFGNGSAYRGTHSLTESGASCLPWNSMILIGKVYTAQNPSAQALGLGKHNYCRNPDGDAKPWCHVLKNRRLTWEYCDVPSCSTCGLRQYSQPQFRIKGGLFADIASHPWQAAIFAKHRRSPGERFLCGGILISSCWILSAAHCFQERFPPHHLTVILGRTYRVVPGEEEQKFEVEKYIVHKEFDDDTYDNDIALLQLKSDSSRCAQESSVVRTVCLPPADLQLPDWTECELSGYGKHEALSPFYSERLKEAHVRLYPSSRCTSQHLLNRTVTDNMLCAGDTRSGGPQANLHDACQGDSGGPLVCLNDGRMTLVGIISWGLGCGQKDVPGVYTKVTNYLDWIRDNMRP

[4] = biological target: T2, Urokinase-type plasminogen activator; assay: Reversible inhibition of human uPA using pyro-Glu-Gly-Arg-pNA as substrate assessed as para-nitroaniline release from substrate measured for 5 mins by spectrophotometry based enzyme kinetics assay
[5] = biological target: T2, Urokinase-type plasminogen activator; assay: Tight binding inhibition of human uPA using pyro-Glu-Gly-Arg-pNA as substrate assessed as para-nitroaniline release from substrate measured for 5 mins by spectrophotometry based enzyme kinetics assay
[6] = species on record: Bos taurus; assay: Inhibition of bovine pancreatic trypsin using Na-benzoyl-D,L-Arg-pNA-HCl as substrate at 100 uM measured for 5 mins by spectrophotometric assay
[7] = biological target: T4, Prothrombin (Homo sapiens, UniProt P00734); assay: Inhibition of human plasma thrombin using pyroGlu-Pro-Arg-pNA-HCl as substrate at 100 uM measured for 5 mins by spectrophotometric assay; format: cell-free
In short: (§1)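 Thrombin from human plasma with pyroGlu-Pro-Arg-pNA (CS-21(66), Km 400 μM) at 415 μM in assay. 50 mM HEPES pH 8.2. pNA release at 405 nm over 5 min at 37 °C, in duplicate.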

[8] = biological target: T5, Plasminogen (Homo sapiens, UniProt P00747); assay: Inhibition of human plasma plasmin using pyroGlu-Pro-Arg-pNA-HCl as substrate at 100 uM measured for 5 mins by spectrophotometric assay; format: cell-free
In short: (§2)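 Plasmin purified from human plasma. Substrate pyroGlu-Pro-Arg-pNA (CS-21(66), Km 400 μM) at 400 μM in assay. HEPES pH 7.0, 37 °C, absorbance at 405 nm followed for 5 min, duplicates.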

[9] = biological target: T6, Coagulation factor X (Homo sapiens, UniProt P00742); assay: Inhibition of purified human factor 10a using Suc-Ile-Glu(gammaPip)-GlyArg-pNa-HCl as substrate measured for 5 mins by spectrophotometric assay
In short: (§3)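 Purified human factor Xa, substrate Suc-Ile-Glu(γPip)-Gly-Arg-pNA (CS-11(32)) at 411 μM in assay. HEPES pH 8.2. Read at 405 nm for 5 min at 37 °C, duplicate wells.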

[10] = biological target: T2, Urokinase-type plasminogen activator; assay: Slow dissociating inhibition of human uPA using pyro-Glu-Gly-Arg-pNA as substrate assessed as para-nitroaniline release from substrate measured for 5 mins by spectrophotometry based enzyme kinetics assay
[11] = biological target: T7, Plasma kallikrein (Homo sapiens, UniProt P03952); assay: Inhibition of human plasma kallikrein using D-Pro-Phe-Arg-pNA-2HCl as substrate at 100 uM measured for 5 mins by spectrophotometric assay; format: cell-free
In short: (§4)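 Human plasma kallikrein, chromogenic substrate CS-31(02) (Km 269 μM) at 269 μM in assay. 50 mM HEPES at pH 7.4. Absorbance at 405 nm over 5 min at 37 °C, duplicates.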

[12] = biological target: T6, Coagulation factor X; assay: Inhibition of purified human factor 10a using Suc-Ile-Glu(yPip)-GlyArg-pNa-HCl as substrate at 100 uM measured for 5 mins by spectrophotometric assay; in short: as §3
[13] = Inhibition of bovine pancreatic trypsin using Nalpha-benzoyl-D,L-Arg-pNA-HCl as substrate measured for 5 mins by spectrophotometric assay; set-up: species or system Bos taurus
[14] = biological target: T5, Plasminogen; assay: Inhibition of human plasma plasmin using pyroGlu-Pro-Arg-pNA-HCl as substrate measured for 5 mins by spectrophotometric assay; format: cell-free; in short: as §2
[15] = biological target: T7, Plasma kallikrein; assay: Inhibition of human plasma kallikrein using D-Pro-Phe-Arg-pNA-2HCl as substrate measured for 5 mins by spectrophotometric assay; format: cell-free; in short: as §4
[16] = biological target: T3, Tissue-type plasminogen activator; assay: Inhibition of recombinant human tPA using H-D-Ile-Pro-L-Arg-pNA-2HCl as substrate measured for 5 mins by spectrophotometric assay
Target sequence in this assay (P00750 whole entry): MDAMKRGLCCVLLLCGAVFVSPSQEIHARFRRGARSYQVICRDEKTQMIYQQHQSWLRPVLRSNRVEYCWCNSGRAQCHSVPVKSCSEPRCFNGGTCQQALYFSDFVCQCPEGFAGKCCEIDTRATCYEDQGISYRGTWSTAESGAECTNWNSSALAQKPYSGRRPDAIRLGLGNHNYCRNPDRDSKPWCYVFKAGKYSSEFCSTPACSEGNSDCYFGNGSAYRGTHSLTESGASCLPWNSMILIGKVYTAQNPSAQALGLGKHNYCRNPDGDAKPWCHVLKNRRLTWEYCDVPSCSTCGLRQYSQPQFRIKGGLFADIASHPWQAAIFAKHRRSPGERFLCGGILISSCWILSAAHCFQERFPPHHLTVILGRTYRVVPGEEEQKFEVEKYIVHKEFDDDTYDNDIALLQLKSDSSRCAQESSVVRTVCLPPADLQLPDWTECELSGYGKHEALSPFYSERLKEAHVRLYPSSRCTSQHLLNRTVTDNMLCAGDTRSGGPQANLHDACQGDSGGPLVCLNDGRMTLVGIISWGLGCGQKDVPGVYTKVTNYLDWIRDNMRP

[17] = biological target: T4, Prothrombin; assay: Inhibition of human plasma thrombin using pyroGlu-Pro-Arg-pNA-HCl as substrate measured for 5 mins by spectrophotometric assay; format: cell-free; in short: as §1
[18] = biological target: T2, Urokinase-type plasminogen activator; assay: Inhibition of human uPA

T7 sequence (P03952 20-390 limits assumed): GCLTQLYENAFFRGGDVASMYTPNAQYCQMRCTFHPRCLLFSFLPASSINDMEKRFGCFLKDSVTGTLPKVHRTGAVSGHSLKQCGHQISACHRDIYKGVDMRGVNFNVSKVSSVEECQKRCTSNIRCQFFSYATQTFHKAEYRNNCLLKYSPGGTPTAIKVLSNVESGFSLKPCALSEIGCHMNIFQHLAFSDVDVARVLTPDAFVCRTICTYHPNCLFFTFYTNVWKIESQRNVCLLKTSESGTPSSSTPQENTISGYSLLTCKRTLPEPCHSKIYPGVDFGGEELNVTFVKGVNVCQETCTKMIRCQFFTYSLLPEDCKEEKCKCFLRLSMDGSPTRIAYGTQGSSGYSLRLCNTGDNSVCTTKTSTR
T7 sequence (P03952 391-638 limits assumed): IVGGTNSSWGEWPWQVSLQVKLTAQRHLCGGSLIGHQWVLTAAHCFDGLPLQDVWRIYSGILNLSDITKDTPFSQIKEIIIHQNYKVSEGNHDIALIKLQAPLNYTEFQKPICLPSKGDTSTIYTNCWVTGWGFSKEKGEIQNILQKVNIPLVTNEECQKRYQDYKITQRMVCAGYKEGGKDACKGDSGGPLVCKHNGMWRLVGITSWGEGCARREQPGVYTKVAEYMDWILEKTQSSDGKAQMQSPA
T5 sequence (P00747 97-580 limits assumed): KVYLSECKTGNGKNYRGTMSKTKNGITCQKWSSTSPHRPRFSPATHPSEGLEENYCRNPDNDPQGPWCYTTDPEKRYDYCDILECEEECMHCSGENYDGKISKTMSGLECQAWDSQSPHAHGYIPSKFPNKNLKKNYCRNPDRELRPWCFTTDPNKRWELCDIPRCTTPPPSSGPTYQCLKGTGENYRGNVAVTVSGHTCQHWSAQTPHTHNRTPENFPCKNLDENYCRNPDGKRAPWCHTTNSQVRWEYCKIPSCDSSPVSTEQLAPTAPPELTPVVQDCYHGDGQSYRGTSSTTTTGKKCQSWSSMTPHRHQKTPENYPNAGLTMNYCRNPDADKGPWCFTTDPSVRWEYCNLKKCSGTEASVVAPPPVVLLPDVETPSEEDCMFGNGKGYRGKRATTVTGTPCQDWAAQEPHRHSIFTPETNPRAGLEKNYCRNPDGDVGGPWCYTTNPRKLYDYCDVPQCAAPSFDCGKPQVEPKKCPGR
T5 sequence (P00747 581-810 limits assumed): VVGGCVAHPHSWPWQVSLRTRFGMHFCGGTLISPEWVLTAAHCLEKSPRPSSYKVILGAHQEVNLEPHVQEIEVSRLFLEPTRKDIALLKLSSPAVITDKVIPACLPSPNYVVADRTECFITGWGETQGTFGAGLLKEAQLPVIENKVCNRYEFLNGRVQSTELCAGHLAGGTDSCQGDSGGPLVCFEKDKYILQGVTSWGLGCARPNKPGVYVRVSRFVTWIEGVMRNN
T6 sequence (P00742 41-179 limits assumed): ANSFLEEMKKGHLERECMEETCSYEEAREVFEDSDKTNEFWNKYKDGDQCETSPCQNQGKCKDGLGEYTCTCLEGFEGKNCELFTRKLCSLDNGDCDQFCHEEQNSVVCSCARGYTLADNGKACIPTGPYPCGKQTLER
T6 sequence (P00742 235-488 limits assumed): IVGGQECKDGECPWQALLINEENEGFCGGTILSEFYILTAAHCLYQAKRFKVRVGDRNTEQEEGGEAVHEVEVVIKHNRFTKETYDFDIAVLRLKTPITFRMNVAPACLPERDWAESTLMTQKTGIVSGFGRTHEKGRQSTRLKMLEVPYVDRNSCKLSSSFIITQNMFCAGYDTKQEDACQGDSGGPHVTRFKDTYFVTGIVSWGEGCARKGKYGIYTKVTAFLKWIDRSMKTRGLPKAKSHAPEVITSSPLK

Compound `N=C(N)Nc1ccc(CNc2cnc3cc(C(=O)NCCO)ccn23)cc1` has an inhibition [1] of 5%, a pIC50 [2] of 6.44 and an inhibition [3] of 0%. For the same compound, the inhibition [4] was “Active”, the inhibition [5] was “Active” and the inhibition [6] was 43.3%. The inhibition [7] was 4.7%, the inhibition [8] was 15.6% and the pIC50 [9] was 4.29. The inhibition [10] was “Active” and the inhibition [11] was 0%.

Work on `N=C(N)Nc1ccc(CNc2c(CN)nc3ccccn23)cc1` yielded a pIC50 [2] of 5.03.

`N=C(N)Nc1ccc(CNc2cnc3ccccn23)cc1` showed an inhibition [1] of 2.5%, a pIC50 [2] of 5.04 and an inhibition [3] of 33.6%. The inhibition [12] was 42%, the pIC50 [13] was 3.94 and the inhibition [7] was 23%. For the same compound, the inhibition [8] was 29.8% and the inhibition [11] was 39.4%.

Work on `CN1CCN(CCNC(=O)c2ccn3c(NCc4ccc(NC(=N)N)cc4)cnc3c2)CC1` yielded an inhibition [1] of 2%, a pIC50 [2] of 6.39 and an inhibition [3] of 2.8%. The inhibition [4] was “Active”, the inhibition [12] was 12.2% and the inhibition [5] was “Active”. It also gave an inhibition [6] of 32%, an inhibition [7] of 6.6% and an inhibition [8] of 0%. The inhibition [10] was “Active” and the inhibition [11] was 0%.

For `NCCOc1ccc(Nc2cnc3ccccn23)cc1`, the pIC50 [2] was < 3.00.

`N=C(N)Nc1ccc(CNc2c(-c3cccnc3)nc3ccccn23)cc1` showed an inhibition [1] of 0%, a pIC50 [2] of 3.60 and an inhibition [3] of 9.4%. It also gave an inhibition [12] of 24.6%, an inhibition [6] of 3.3% and an inhibition [7] of 6.6%. The inhibition [8] was 0% and the inhibition [11] was 0%.

`Clc1ccc(OCCNc2cnc3ccccn23)c(Cl)c1` showed a pIC50 [2] of 3.60.

Compound `N=C(N)Nc1ccc(CNc2c(Cc3ccccc3)nc3ccccn23)cc1` has a pIC50 [2] of 4.52.

Compound `N=C(N)Nc1ccc(CNc2cnc3cc(C(=O)NC4CC4)ccn23)cc1` has an inhibition [1] of 2.6%, a pIC50 [2] of 6.74 and an inhibition [3] of 0%. The inhibition [4] was “Active”, the inhibition [12] was 45.4% and the inhibition [5] was “Active”. The inhibition [6] was 46%, the inhibition [7] was 8% and the inhibition [8] was 3.3%. The inhibition [10] was “Active” and the inhibition [11] was 0%.

Work on `N=C(N)Nc1ccc(CNc2c(-c3cccc(F)c3)nc3ccccn23)cc1` yielded a pIC50 [2] of 4.00.

Work on `CCc1nc2ccccn2c1NCCc1ccc(NC(=N)N)cc1` yielded a pIC50 [2] of 3.82.

`COC(=O)c1ccn2c(NCc3ccc(NC(=N)N)cc3)c(-c3cccnc3)nc2c1` showed a pIC50 [2] of 4.83.

In the case of `CCc1ccc(-c2nc3ccccn3c2NCc2ccc(NC(=N)N)cc2)cc1`, the pIC50 [2] was 4.19.

In the case of `CCCCNC(=O)c1ccc2nc(-c3cccnc3)c(NCc3ccc(NC(=N)N)cc3)n2c1`, the pIC50 [2] was 4.22.

In the case of `N=C(N)NCCCCNc1cnc2ccccn12`, the pIC50 [2] was 3.70.

For `N=C(N)c1ccc(/C=C2/N=C(c3ccccc3)OC2=O)cc1`, the inhibition [1] was 0%, the pIC50 [2] was 5.06 and the pIC50 [14] was 6.47. The pIC50 [15] was 5.87, the pIC50 [13] was 5.50 and the pIC50 [16] was 4.16. It also gave a pIC50 [17] of 4.25 and a pIC50 [9] of 5.19.

`N=C(N)Nc1ccc(CNc2c(-c3cc(Cl)cc(Cl)c3)nc3ccccn23)cc1` showed a pIC50 [2] of 4.00.

In the case of `NCCOc1c(Cl)cc(Nc2cnc3ccccn23)cc1Cl`, the pIC50 [2] was 3.30.

Compound `N=C(N)Nc1ccc(CNc2c(Cc3cccc(Cl)c3)nc3ccccn23)cc1` has a pIC50 [2] of 4.74.

With `N=C(N)Nc1ccc(CNc2cnc3cc(C(=O)NCc4ccc(F)cc4)ccn23)cc1` the inhibition [1] was 4.2%, the pIC50 [2] was 6.60 and the inhibition [3] was 11.9%. For the same compound, the inhibition [4] was “Active”, the inhibition [12] was 45.7% and the inhibition [5] was “Active”. It also gave an inhibition [6] of 43.2%, an inhibition [7] of 19.5% and an inhibition [8] of 8.3%. For the same compound, the inhibition [10] was “Active” and the inhibition [11] was 0%.

Compound `N=C(N)Nc1ccc(CNc2c(-c3cccnc3)nc3ccc(C(N)=O)cn23)cc1` has a pIC50 [2] of 4.56.

`CCCCNC(=O)c1ccn2c(NCc3ccc(NC(=N)N)cc3)c(-c3cccnc3)nc2c1` gave a pIC50 [2] of 5.16.

For `N=C(N)NC(=O)c1nc(Cl)c(N)nc1N` [AMILORIDE], the inhibition [1] was 7.4%, the inhibition [3] was 1% and the inhibition [12] was 3.5%. The pIC50 [13] was 4.50, the inhibition [7] was 5.2% and the inhibition [8] was 0%. It also gave an inhibition [11] of 0%.

With `N=C(N)Nc1ccc(CNc2c(-c3ccccc3)nc3ccccn23)cc1` the pIC50 [2] was 4.52.

In the case of `CCc1nc2ccccn2c1NCc1ccc(NC(=N)N)cc1`, the pIC50 [2] was 4.31.

With `Cc1ccc2nc(-c3cccnc3)c(NCc3ccc(NC(=N)N)cc3)n2c1` the pIC50 [2] was 4.62.

Work on `N=C(N)Nc1ccc(CNc2cnc3cc(C(=O)NC4CCCC4)ccn23)cc1` yielded an inhibition [1] of 4%, a pIC50 [2] of 6.76 and an inhibition [3] of 11.2%. The inhibition [4] was “Active”, the inhibition [12] was 47.8% and the inhibition [5] was “Active”. It also gave an inhibition [6] of 37.1%, an inhibition [7] of 17.8% and an inhibition [8] of 0%. For the same compound, the inhibition [10] was “Active” and the inhibition [11] was 0%.

`N=C(N)c1ccc(CNC(=O)[C@H](CO)NC(=O)[C@@H](CO)NS(=O)(=O)Cc2ccccc2)cc1` gave a pKi [18] of 7.70.

With `N=C(N)Nc1ccc(CCNc2c(-c3cccc(Cl)c3)nc3cnccn23)cc1` the pIC50 [2] was 4.27.

Compound `N=C(N)Nc1ccc(CNc2c(-c3ccc(F)cc3)nc3ccccn23)cc1` has a pIC50 [2] of 3.90.

Work on `Cc1cccn2c(NCc3ccc(NC(=N)N)cc3)c(-c3cccnc3)nc12` yielded a pIC50 [2] of 4.56.

`N=C(N)Nc1ccc(CNc2c(-c3cccnc3)nc3cc(C(=O)O)ccn23)cc1` gave a pIC50 [2] of 4.57.

With `N=C(N)Nc1ccccc1` the inhibition [1] was 0%, the inhibition [3] was 0% and the inhibition [12] was 0%. The inhibition [6] was 38.8%, the inhibition [7] was 0% and the inhibition [8] was 0%. It also gave an inhibition [11] of 0%.

In the case of `CCOC(=O)c1ccc(OC(=O)CCCCCNC(=N)N)cc1` [GABEXATE], the pIC50 [2] was 6.37, the pIC50 [14] was 5.81 and the pIC50 [15] was 5.87. It also gave a pIC50 [13] of 5.15, a pIC50 [16] of 4.81 and a pIC50 [17] of 6.16. It also gave a pIC50 [9] of 5.34.

With `N=C(N)Nc1ccc(CNc2c(-c3cccnc3)nc3ccc(F)cn23)cc1` the pIC50 [2] was 4.24.

`N=C(N)Nc1ccc(CCNc2cnc3ccccn23)cc1` gave a pIC50 [2] of 4.71.

For `NC[C@H]1CC[C@H](Nc2cnc3ccccn23)CC1`, the pIC50 [2] was 3.30.

Work on `N=C(N)Nc1ccc(CNc2c(-c3cccnc3)nc3ccc(C(F)(F)F)cn23)cc1` yielded a pIC50 [2] of 3.70.

`N=C(N)Nc1ccc(CNc2c(C3CCNCC3)nc3ccccn23)cc1` gave a pIC50 [2] of 3.60.

In the case of `NCc1ccc(Nc2cnc3ccccn23)cc1`, the pIC50 [2] was < 3.30.
